Source: PubChem (The Scripps Research Institute Molecular Screening Center)
M5 PAM = human M5 muscarinic receptor positive allosteric modulators, primary screen, CHO-K1 cells, Fluo-8 calcium fluorescence | activation, % at 3 µM | AID 624038, 2012 | Muscarinic acetylcholine receptor M5 (Homo sapiens), P08912 | 360,000 tested, 0.3% active | CHO-K1 hM5, ACh EC20 PAM; 0% = ACh EC20, 100% = ACh EC100;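 active means activation above the run cutoff, the mean activation of all test compounds plus 3 SD, cut at about 18% in these data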
Target sequence (P08912 whole entry, looked up): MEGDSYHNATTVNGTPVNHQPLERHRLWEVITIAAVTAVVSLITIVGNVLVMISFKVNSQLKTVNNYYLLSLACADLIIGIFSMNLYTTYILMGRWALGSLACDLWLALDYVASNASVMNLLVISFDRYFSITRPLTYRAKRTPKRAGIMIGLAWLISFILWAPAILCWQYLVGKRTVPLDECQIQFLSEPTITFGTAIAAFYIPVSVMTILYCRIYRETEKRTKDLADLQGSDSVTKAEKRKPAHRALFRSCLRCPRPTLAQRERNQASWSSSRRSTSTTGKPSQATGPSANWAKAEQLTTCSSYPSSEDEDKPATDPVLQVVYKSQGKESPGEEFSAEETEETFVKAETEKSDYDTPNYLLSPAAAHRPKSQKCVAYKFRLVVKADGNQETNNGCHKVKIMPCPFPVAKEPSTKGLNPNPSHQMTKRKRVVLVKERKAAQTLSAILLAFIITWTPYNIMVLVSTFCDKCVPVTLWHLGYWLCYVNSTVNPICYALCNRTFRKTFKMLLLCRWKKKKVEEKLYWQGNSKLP
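system = human M5 receptor in CHO-K1 cells | compound = one concentration, 3 µM final (nominal) | schedule = Post-acetylcholine fluorescence recording 140 s | signal = Fluo-8 calcium dye fluorescence, kinetic read | benchmarks = low control EC20 acetylcholine (0%), high control EC100 acetylcholine (100%) | repeats = singlicate, one well per test compound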
CHRM4 antagonist = human M4 muscarinic receptor antagonists, primary screen, CHO cells, Fluo-8 calcium fluorescence. inhibition, % at 3 µM. 360,000 tested, 0.73% active. CHO-hM4 cells, ACh EC80. Muscarinic acetylcholine receptor M4 (Homo sapiens), P08173;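 active means inhibition above its plate's cutoff, the mean inhibition of sample wells plus 3 SD, cut at about 27% in these data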
CHRM4 PAM = human M4 muscarinic receptor positive allosteric modulators, primary screen, CHO-K1 cells, Fluo-8 calcium fluorescence. Muscarinic acetylcholine receptor M4 (Homo sapiens), P08173. CHO-K1 hM4/Gqi5, ACh EC20; 0% = ACh EC20, 100% = maximal ACh. activation, % at 3 µM. 360,000 tested, 0.4% active. AID 624126, 2012;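 active means activation above its plate's cutoff, the mean activation of sample wells plus 3 SD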
M4 ag = human M4 muscarinic receptor agonists, primary screen, CHO-K1 cells, Fluo-8 calcium fluorescence; activation, % at 3 µM; CHO-K1 hM4/Gqi5; vehicle 0%, full acetylcholine response 100%; Muscarinic acetylcholine receptor M4 (Homo sapiens), P08173; 360,000 tested, 0.14% active; AID 624127, 2012;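 active means activation above the run mean over all test wells plus 3 SD, cut at about 32% in these data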;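 further: peak over basal fluorescence ratio per well then scaled between controls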
CHRM5 agonist = human M5 muscarinic receptor agonists, primary screen, CHO-K1 cells, Fluo-8 calcium fluorescence | AID 624037, 2012 | CHO-K1 hM5 cells; 0% DMSO wells, 100% maximal acetylcholine response | activation, % at 3 µM | 360,000 tested, 0.19% active | Muscarinic acetylcholine receptor M5 (Homo sapiens), P08912;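 active means activation above the run's mean over test compounds plus 3 SD, cut at about 23% in these data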;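 further: signal is peak over basal fluorescence ratio across the kinetic read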
M5 antag = human M5 muscarinic receptor antagonists, primary screen, CHO cells, Fluo-8 calcium fluorescence; Muscarinic acetylcholine receptor M5 (Homo sapiens), P08912; 360,000 tested, 0.59% active; AID 624040, 2012; inhibition, % at 3 µM; CHO-hM5 cells, ACh EC80;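 active means inhibition above a per-plate cutoff, the mean of that plate's test compounds plus 3 SD, cut at about 27% in these data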
Of the large screens only hits and unclear results are named; the others gave an inactive call. Compounds with a hit are over-represented: about 1.9% of the library has one in this group of screens.

CCN(CC)c1ccc(C=Nc2cc(C)ccc2C)c(O)c1	CHRM4 PAM 25
Cc1ccc(C(=O)N2CCC3(CC2)NCCc2[nH]cnc23)cc1C	CHRM4 PAM 17
CCCC(=O)Nc1nc2ccc(S(=O)(=O)N3CCCCC3)cc2s1	none
OC1CC2CCC(C1)N2CCCN1c2ccccc2Sc2ccc(Cl)cc21 (centres undefined)	CHRM4 antagonist 37
CC12CC3CC1C(C(=O)O2)C3C(=O)O (centres undefined)	none
CC(C)COc1ccc(C(=O)Nc2sc3c(c2C(=O)O)CC(C)(C)OC3)cc1	M5 antag 34
CCC(CC)C(=O)Nc1nnc(S(=O)(=O)N2c3ccccc3CC2C)s1 (centres undefined)	none
FC(F)(F)c1cccc(NC(=S)NCC2COc3ccccc3O2)c1 (centres undefined)	M5 antag 32.4
CCNC(=S)NC1CC2CCCC(C1)N2Cc1ccc(C)cc1 (centres undefined)	none
Cc1cc(C)cc(C(=O)NC(CC(N)=O)c2ccc(NCC3CC3)c([N+](=O)[O-])c2)c1 (centres undefined)	none
Nc1nonc1NN=C1CCCCC1	M5 PAM 20.9
NC(=O)c1ccc[n+]([C@H]2O[C@@H](COP(=O)([O-])OP(=O)(O)OC[C@H]3O[C@@H](n4cnc5c(N)ncnc54)[C@H](O)[C@@H]3O)[C@H](O)[C@@H]2O)c1	M4 ag 79.7, CHRM5 agonist 24.9
CCC(NC(=S)NCc1ccc(F)cc1)c1ccc(C(C)C)cc1 (centres undefined)	CHRM4 antagonist 82
CC1CC(C)CN(S(=O)(=O)c2cccc3nsnc23)C1 (centres undefined)	CHRM4 PAM 20.7
CC1=C(C(=O)OCC2CCCO2)C(c2ccc(C)cc2)C2=C(CCCC2=O)N1 (centres undefined)	M5 PAM 20
Cc1cccc(C)c1-n1nnnc1C1(C)CCC(=O)N1Cc1ccco1 (centres undefined)	none
COc1ccccc1CNC(=O)C1(C)CCN1C(=O)Cc1ccc(-c2ccccc2)cc1 (centres undefined)	none
Cc1ccc(/C(O)=C2\C(=O)C(=O)N(CCN(C)C)C2c2ccccc2F)cc1 (centres undefined)	none
CCN(c1ccccc1)S(=O)(=O)c1ccc(Cl)c(NC(=O)CSc2nc(N)cc(=O)[nH]2)c1	none
O=C(/C=C/c1ccccc1)Nc1cccc(S(=O)(=O)Nc2ccccc2F)c1	none
CN(C)c1ccc(/C=C/C(=O)c2ccc3c(c2)OCO3)cc1	CHRM4 antagonist 27, M4 ag 121, CHRM5 agonist 76
CC(C)(C)c1ccc(/C=N/NC(=S)NCc2ccccc2)cc1	CHRM4 PAM 25
Cc1noc(C)c1S(=O)(=O)Nc1ccc(C(=O)N2CCc3ccccc3C2)cc1	M5 PAM 20
Cc1nn(CCOc2ccccc2)c(=O)n1-c1c(F)cccc1F	CHRM4 antagonist 30.7, CHRM4 PAM 31.5
CN1C[C@@H]2C(c3ccccc3)C3(c4cccnc4)CC2(C3)[C@H]1c1ccccc1 (some centres undefined)	CHRM4 antagonist 57, M5 antag 31
CCCOc1ccc(C(=O)NCCCn2ccnc2)cc1	none
CSc1nc2c(=S)[nH]c(=S)[nH]c2s1	none
CC(OC(=O)Cc1c[nH]c2ccccc12)C(=O)NC1CCCCC1C (centres undefined)	none
CCCN(CC(=O)Nc1ccccc1C)CC(=O)Nc1ccc(Br)cc1F	none
O=C1NN=C2CCCCCCC12 (centres undefined)	CHRM4 antagonist 91
CCCC(=O)c1c(NC(C)C)cc(C)oc1=O	CHRM4 PAM 39
CC(=O)c1c(N)c(C#N)c(C)n1-c1ccc(Br)cc1	M5 PAM 34.6, M5 antag 27.0
CCc1nc2ccccc2c(C(=O)OCC(=O)N2CC(C)OC(C)C2)c1C (centres undefined)	none
CC1=CC(=O)C(C(C)=Nc2cccc(Cl)c2)C(=O)O1 (centres undefined)	none
